One assay concerns Saccharomyces cerevisiae. Nature of the assay: Antimicrobial activity against Saccharomyces cerevisiae RSKK 251 after 18 to 24 hrs by double microdilution method. The class given is functional. For orientation: In broth dilution the organism is exposed to a series of concentrations in liquid medium.
A further assay concerns Candida albicans. Nature of the assay: Antimicrobial activity against Candida albicans ATCC 60193 after 18 to 24 hrs by double microdilution method. The class given is functional.
For assay [1], the system named is Mycolicibacterium smegmatis. Briefly: Antimicrobial activity against Mycobacterium smegmatis ATCC 607 after 48 to 72 hrs by double microdilution method. The class given is functional.
In the next assay the test system is Bacillus cereus. Nature of the assay: Antimicrobial activity against Bacillus cereus 702 Roma after 18 to 24 hrs by double microdilution method. The class given is functional. Put shortly:
(§1)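 Twofold broth microdilution in Mueller-Hinton broth, pH 7.3. Compounds come from 20.000 µg/mL stocks in hexane. […] Ampicillin serves as reference drug and DMSO diluted 1:10 as solvent control.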

For another assay, the system named is Enterococcus faecalis. Nature of the assay: Antimicrobial activity against Enterococcus faecalis ATCC 29212 after 18 to 24 hrs by double microdilution method. The class given is functional. The procedure, abridged:
as §1

In the next assay the test system is Staphylococcus aureus. Briefly: Antimicrobial activity against Staphylococcus aureus ATCC 25923 after 18 to 24 hrs by double microdilution method. The class given is functional. Put shortly:
as §1

A further assay deals with Pseudomonas aeruginosa. Nature of the assay: Antimicrobial activity against Pseudomonas aeruginosa ATCC 43288 after 18 to 24 hrs by double microdilution method. The class given is functional. Put shortly: as §1
Assay [2] deals with Yersinia pseudotuberculosis. Briefly: Antimicrobial activity against Yersinia pseudotuberculosis ATCC 911 after 18 to 24 hrs by double microdilution method. The class given is functional. The procedure, abridged: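 Double broth microdilution MIC (µg/mL). Mueller-Hinton broth pH 7.3; plates incubated 18–24 h at 35 °C. Compounds dissolved in […] as 20.000 µg/mL stock. Ampicillin as reference antibacterial; DMSO diluted 1:10 as solvent control.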

In the next assay the target is Urease (Canavalia ensiformis, UniProt P07374). Nature of the assay: Inhibition of Jack bean urease using urea as substrate assessed as production of ammonia after 15 mins. The procedure, abridged: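 Jack bean urease in buffer (100 mM urea, 0.01 M K2HPO4, 1 mM EDTA, 0.01 M LiCl, pH 8.2) incubated with compound 15 min at room temperature. Ammonia read by indophenol method (phenol/nitroprusside plus NaOH/NaOCl), absorbance 625 nm after 20 min. % inhibition = 100 − (OD test/OD control)×100. IC50 from serial concentrations (250 to 0.114 µg/mL), triplicate; thiourea standard.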
Sequence of Urease (P07374 whole entry): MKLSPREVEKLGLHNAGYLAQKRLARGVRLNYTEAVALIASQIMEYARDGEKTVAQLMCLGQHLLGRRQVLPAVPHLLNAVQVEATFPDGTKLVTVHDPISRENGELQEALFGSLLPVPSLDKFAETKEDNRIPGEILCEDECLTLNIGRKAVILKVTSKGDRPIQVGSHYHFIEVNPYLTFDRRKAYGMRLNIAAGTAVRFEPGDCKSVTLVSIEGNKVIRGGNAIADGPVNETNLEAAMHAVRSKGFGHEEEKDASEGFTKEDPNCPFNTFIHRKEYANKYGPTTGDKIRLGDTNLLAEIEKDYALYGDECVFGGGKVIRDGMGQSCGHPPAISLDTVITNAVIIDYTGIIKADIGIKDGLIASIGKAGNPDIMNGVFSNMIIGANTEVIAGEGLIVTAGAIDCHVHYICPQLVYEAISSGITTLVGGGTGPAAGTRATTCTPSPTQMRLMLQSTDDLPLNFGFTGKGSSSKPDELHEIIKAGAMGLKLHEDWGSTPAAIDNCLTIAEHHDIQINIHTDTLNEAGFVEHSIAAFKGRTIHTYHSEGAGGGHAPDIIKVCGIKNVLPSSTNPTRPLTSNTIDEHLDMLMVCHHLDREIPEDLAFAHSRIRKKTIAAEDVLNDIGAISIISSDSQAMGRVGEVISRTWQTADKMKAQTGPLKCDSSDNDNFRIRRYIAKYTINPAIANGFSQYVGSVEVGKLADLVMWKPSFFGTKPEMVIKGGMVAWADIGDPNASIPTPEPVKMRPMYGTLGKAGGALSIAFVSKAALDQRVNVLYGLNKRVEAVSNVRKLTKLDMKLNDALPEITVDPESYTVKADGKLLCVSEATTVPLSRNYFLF

Assay [3] concerns the target Urease (Canavalia ensiformis) (UniProt P07374). Briefly: Inhibition of Jack bean urease using urea as substrate assessed as production of ammonia at 100 ug/ml after 15 mins. The procedure, abridged: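 Jack bean urease with buffer (100 mM urea, 0.01 M K2HPO4, 1 mM EDTA, 0.01 M LiCl, pH 8.2) and compound, 15 min at room temperature. Ammonia read by indophenol method (phenol/nitroprusside plus NaOH/NaOCl), A625 after 20 min. % inhibition = 100 − (OD test/OD control)×100. Thiourea as standard; triplicates.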

The structures appear in SMILES notation. ≈ marks a conversion by molar mass, not a printed value. Calls of active or inactive are those of the source. No cut-off for these calls is given here.

Sequence of Urease (Canavalia ensiformis) (P07374 whole entry, looked up): as the sequence (P07374 whole entry) above

As for `CCn1cc(C(=O)O)c(=O)c2cc(F)c(N3CCN(c4ccc(NC(=S)NCc5ccccc5)cc4F)CC3)cc21`, the MIC entry in the assay on Saccharomyces cerevisiae and in the assay with Candida albicans was “inactive” throughout. Also, the MIC in [1] is 0.97 µg/mL (≈ 1.68 µM); in the assay with Bacillus cereus, less than 1.9 µg/mL; against Enterococcus faecalis it was less than 1.9 µg/mL; against Staphylococcus aureus it was less than 1.9 µg/mL; in the assay with Pseudomonas aeruginosa it was 31.5 µg/mL (≈ 54.5 µM); in assay [2] it was less than 1.9 µg/mL.
`NC(N)=S` [THIOUREA]: the IC50 at Urease was 678 µM.
Consider `CCn1cc(C(=O)O)c(=O)c2cc(F)c(N3CCN(C(=O)CCl)CC3)cc21`, for which the MIC entry in the assay with Saccharomyces cerevisiae and in the assay with Candida albicans was “inactive” throughout. Further, the minimal inhibitory concentration (MIC) was 0.42 µg/mL (≈ 1.06 µM) in assay [1]; 0.21 µg/mL (≈ 0.531 µM) against Bacillus cereus; 0.21 µg/mL (≈ 0.531 µM) against Enterococcus faecalis; 0.21 µg/mL (≈ 0.531 µM) in the assay on Staphylococcus aureus; 15.6 µg/mL (≈ 39.4 µM) against Pseudomonas aeruginosa; 1.7 µg/mL (≈ 4.29 µM) in assay [2].
On to `CCn1cc(C(=O)O)c(=O)c2cc(F)c(N3CCN(C(=O)CSc4nnc(CN5CCN(c6ccccc6OC)CC5)n4-c4ccccc4)CC3)cc21`, for which the half-inhibitory concentration (IC50) on Urease is 27.7 µM. Also, the inhibition in assay [3] came to 86.2%.
For the compound `COc1ccccc1N1CCN(CC(=O)N/N=C\c2ccccc2O)CC1`, the minimal inhibitory concentration (MIC) in the assay with Saccharomyces cerevisiae was 62.5 µg/mL (≈ 170 µM); in the assay on Candida albicans it was 250 µg/mL (≈ 679 µM); in assay [1] it was 31.3 µg/mL (≈ 85 µM); in the assay with Bacillus cereus, 31.3 µg/mL (≈ 85 µM); in the assay with Enterococcus faecalis, 15.6 µg/mL (≈ 42.3 µM); in the assay on Staphylococcus aureus, 31.3 µg/mL (≈ 85 µM). Also, the MIC stood at 62.5 µg/mL (≈ 170 µM) in the assay with Pseudomonas aeruginosa and 31.3 µg/mL (≈ 85 µM) in [2].
Take `CCNC(=S)Nc1ccc(N2CCN(c3cc4c(cc3F)c(=O)c(C(=O)O)cn4CC)CC2)c(F)c1`: the MIC in the assay with Saccharomyces cerevisiae and against Candida albicans was 250 µg/mL (≈ 485 µM) each time. The MIC entry (in assay [1]; in the assay on Bacillus cereus; in the assay with Enterococcus faecalis; in the assay with Staphylococcus aureus; in the assay with Pseudomonas aeruginosa; in assay [2]) was “inactive” each time.
With `CCn1cc(C(=O)O)c(=O)c2cc(F)c(N3CCN(c4ccc(NC(=S)NCCCN5CCOCC5)cc4F)CC3)cc21`, the MIC entry (with Saccharomyces cerevisiae; in the assay on Candida albicans; in assay [1]) was “inactive” each time. Also, the MIC was found to be 125 µg/mL (≈ 203 µM) against Bacillus cereus; 31.2 µg/mL (≈ 50.8 µM) against Enterococcus faecalis; 15.6 µg/mL (≈ 25.4 µM) in the assay on Staphylococcus aureus; 500 µg/mL (≈ 813 µM) against Pseudomonas aeruginosa; 62.5 µg/mL (≈ 102 µM) in assay [2].
On to `CCn1cc(C(=O)O)c(=O)c2cc(F)c(N3CCN(c4ccc([N+](=O)[O-])cc4F)CC3)cc21`, for which the MIC entry (in the assay on Saccharomyces cerevisiae; in the assay on Candida albicans; in [1]; in the assay with Bacillus cereus; in the assay with Enterococcus faecalis; with Staphylococcus aureus) was “inactive” in each case. In addition, in the assay on Pseudomonas aeruginosa, the MIC entry is “inactive”. Moreover, in assay [2], the minimal inhibitory concentration (MIC) was 31.5 µg/mL (≈ 68.7 µM).
Consider `CCn1cc(C(=O)O)c(=O)c2cc(F)c(N3CCN(c4ccc(/N=C5\SC(=O)CN5Cc5ccccc5)cc4F)CC3)cc21`, for which the minimum inhibitory concentration (MIC) against Saccharomyces cerevisiae amounted to 250 µg/mL (≈ 405 µM); against Candida albicans, 250 µg/mL (≈ 405 µM); in assay [1] it was 62.5 µg/mL (≈ 101 µM); with Bacillus cereus, 125 µg/mL (≈ 202 µM); against Enterococcus faecalis, 125 µg/mL (≈ 202 µM); in the assay with Staphylococcus aureus, 125 µg/mL (≈ 202 µM). The compound further returned an MIC in [2] of 62.5 µg/mL (≈ 101 µM). The MIC result in the assay on Pseudomonas aeruginosa is “inactive”.
For the compound `CN[C@@H]1[C@H](O[C@H]2[C@H](O[C@H]3[C@H](O)[C@@H](O)[C@H](N=C(N)N)[C@@H](O)[C@@H]3N=C(N)N)O[C@@H](C)[C@]2(O)C=O)O[C@@H](CO)[C@H](O)[C@H]1O` [STREPTOMYCIN], the MIC in [1] is 4 µg/mL (≈ 6.88 µM).
Consider `CCn1cc(C(=O)O)c(=O)c2cc(F)c(N3CCN(c4ccc(N)cc4F)CC3)cc21`, for which the MIC entry in the assay with Saccharomyces cerevisiae and in the assay with Candida albicans was “inactive” throughout. In addition, the minimum inhibitory concentration (MIC) in assay [1] was 1.95 µg/mL (≈ 4.55 µM); with Bacillus cereus it was less than 1.9 µg/mL; against Enterococcus faecalis, less than 1.9 µg/mL; against Staphylococcus aureus, less than 1.9 µg/mL; in the assay on Pseudomonas aeruginosa, 7.81 µg/mL (≈ 18.2 µM); in assay [2], less than 1.9 µg/mL.
Consider `CC1(C)S[C@@H]2[C@H](NC(=O)[C@H](N)c3ccccc3)C(=O)N2[C@H]1C(=O)O` [AMPICILLIN], for which the minimum inhibitory concentration (MIC) in the assay on Bacillus cereus is 15 µg/mL (≈ 42.9 µM); in the assay on Enterococcus faecalis, 10 µg/mL (≈ 28.6 µM); in the assay with Staphylococcus aureus, 35 µg/mL (≈ 100 µM); in the assay with Pseudomonas aeruginosa, more than 128 µg/mL; in [2] it was 18 µg/mL (≈ 51.5 µM).
For the compound `CCn1cc(C(=O)O)c(=O)c2cc(F)c(N3CCN(c4ccc(NC(=O)NCc5ccccc5)cc4F)CC3)cc21`, the minimal inhibitory concentration (MIC) in the assay on Saccharomyces cerevisiae is 250 µg/mL (≈ 445 µM); with Candida albicans, 500 µg/mL (≈ 890 µM); in the assay with Bacillus cereus, 500 µg/mL (≈ 890 µM); against Enterococcus faecalis it was 500 µg/mL (≈ 890 µM); against Staphylococcus aureus it was 500 µg/mL (≈ 890 µM). The MIC entry (in assay [1]; in the assay on Pseudomonas aeruginosa; in [2]) was “inactive” in each case.
With `CCn1cc(C(=O)O)c(=O)c2cc(F)c(N3CCN(c4ccc(/N=c5\sc(-c6ccc(Cl)cc6)cn5Cc5ccccc5)cc4F)CC3)cc21`, the MIC in the assay on Saccharomyces cerevisiae, against Candida albicans and with Enterococcus faecalis was 250 µg/mL (≈ 351 µM) each time. Besides, the MIC result (in assay [1]; with Bacillus cereus; in the assay on Staphylococcus aureus; in the assay with Pseudomonas aeruginosa; in assay [2]) was “inactive” throughout.
Consider `OC(Cn1cncn1)(Cn1cncn1)c1ccc(F)cc1F` [FLUCONAZOLE], for which the minimal inhibitory concentration (MIC) with Saccharomyces cerevisiae and in the assay with Candida albicans was less than 8 µg/mL throughout.
Regarding `COc1ccc(/C=N\NC(=O)CN2CCN(c3ccccc3OC)CC2)cc1O`, the MIC against Saccharomyces cerevisiae was found to be 31.3 µg/mL (≈ 78.6 µM); in the assay on Candida albicans, 62.5 µg/mL (≈ 157 µM); in assay [1], 31.3 µg/mL (≈ 78.6 µM); in the assay on Bacillus cereus it was 31.3 µg/mL (≈ 78.6 µM); against Enterococcus faecalis, 15.6 µg/mL (≈ 39.2 µM); in the assay on Staphylococcus aureus, 31.3 µg/mL (≈ 78.6 µM). In addition, the MIC (in the assay on Pseudomonas aeruginosa; in assay [2]) was 31.3 µg/mL (≈ 78.6 µM) throughout.
With `CCN1CC(=O)S/C1=N\c1ccc(N2CCN(c3cc4c(cc3F)c(=O)c(C(=O)O)cn4CC)CC2)c(F)c1`, the minimum inhibitory concentration (MIC) with Saccharomyces cerevisiae, against Candida albicans, against Bacillus cereus, against Enterococcus faecalis and in the assay with Staphylococcus aureus was 250 µg/mL (≈ 450 µM) each time. In addition, the MIC entry (in assay [1]; in the assay with Pseudomonas aeruginosa; in assay [2]) was “inactive” each time.
With `CCn1cc(-c2ccc(Cl)cc2)s/c1=N\c1ccc(N2CCN(c3cc4c(cc3F)c(=O)c(C(=O)O)cn4CC)CC2)c(F)c1`, the MIC result (in the assay on Saccharomyces cerevisiae; with Candida albicans; in assay [1]; with Enterococcus faecalis; in the assay on Staphylococcus aureus; in the assay with Pseudomonas aeruginosa) was “inactive” each time. In assay [2], the MIC entry is “inactive”. The same compound displayed an MIC against Bacillus cereus of 1000 µg/mL (≈ 1540 µM).

In general, MIC refers to the least concentration at which growth counts as inhibited. The IC50 is the concentration at which inhibition is half-maximal. Usually inhibition stands for the percentage by which the read-out fell short of the control.

The values are drawn from ChEMBL document CHEMBL2417515, “Microwave assisted synthesis of some hybrid molecules derived from norfloxacin and investigation of their biological activities” (Eur J Med Chem, 2013).
